Experimental data as given in ChEMBL document CHEMBL4308887, “Synthesis and biological evaluation of clovamide analogues with catechol functionality as potent Parkinson's disease agents in vitro and in vivo” (Bioorg Med Chem Lett, 2019).
Calls of active or inactive are those of the source. The rule behind the calls is not given here.

How the values were obtained:
SH-SY5Y [1] = assay: Protection against H2O2-induced apoptosis in human SH-SY5Y cells assessed as early apoptotic cells at 1 uM preincubated for 6 hrs followed by H2O2 addition and measured after 24 hrs by Annexin V-FITC/propidium iodide staining based flow cytometry (reference value: 6.6%); type: functional
SH-SY5Y [2] = assay: Neuroprotection against H2O2-induced cell death in human SH-SY5Y cells assessed as cell viability at 10 uM preincubated for 6 hrs followed by H2O2 addition and measured after 24 hrs in presence of PI3K/Akt/mTOR inhibitor LY294002 by MTT assay relative to control; type: functional; conditions: read-out: Activity
Procedure, shortened: (§1)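 SH-SY5Y cells preincubated 1 h with LY294002 (5 μM) or rapamycin (100 nM). Then 1 (10 μM) for 6 h, then 600 μM H₂O₂. Viability by MTT. Mean ± S.E.M., three independent experiments.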

[3] = Activation of PI3K/Akt/mTOR signaling in human SH-SY5Y cells assessed as increase in AKT phosphorylation after 5 to 360 mins by Western blot analysis; type: cell-based
Procedure, shortened: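 SH-SY5Y cells, unstimulated, exposed to 1 for 5, 15, 30, 60, 120, 240 or 360 min. Phospho-AKT and phospho-mTOR measured by western blot, reported as p-AKT/t-AKT and p-mTOR/t-mTOR ratios after densitometry. Mean ± S.E.M. of three independent experiments.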

[4] = Clearance in Sprague-Dawley rat at 5 mg/kg, iv by LC-MS/MS analysis; type: ADME, organism-based; conditions: in vivo
Procedure, shortened: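 Male Sprague–Dawley rats dosed with 1 at 5 mg/kg i.v. (vehicle 5% DMSO, 2% F68, 93% saline) or 25 mg/kg p.o. (0.5% methylcellulose with 1% Tween 80). Orbital blood sampled at 0.083–24 h, 12 time points. Plasma PK parameters derived. Mean ± SD, n = 3.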

SH-SY5Y [5] = assay: Protection against H2O2-induced oxidative stress in human SH-SY5Y cells assessed as reactive oxygen species level at 10 uM preincubated for 6 hrs followed by H2O2 addition and measured after 24 hrs by DHE dye based flow cytometry (reference value: 18.6%); type: functional
SH-SY5Y [6] = assay: Protection against H2O2-induced morphological changes in human SH-SY5Y cells at 1 to 10 uM preincubated for 6 hrs followed by H2O2 addition and measured after 24 hrs by inverted microscopic analysis; type: functional, cell-based
Procedure, shortened: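 Cell morphology under inverted microscope after pretreatment and 600 μM H₂O₂; DMSO below 0.1%.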

[7] = Activation of PI3K/Akt/mTOR signaling in human SH-SY5Y cells assessed as up regulation of H2O2-induced HO-1 expression at 10 uM preincubated for 6 hrs followed by H2O2 addition and after 24 hrs in presence of p38 MAPK inhibitor SB203580 by Western blot analysis; type: cell-based
Procedure, shortened: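 SH-SY5Y cells preincubated 1 h with one inhibitor: SB203580 10 μM, LY294002 5 μM, U0126 10 μM, SP600125 5 μM or rapamycin 100 nM. Then 1 (10 μM) for 6 h, then 600 μM H₂O₂. HO-1 measured by western blot and densitometry. Mean ± S.E.M., three independent experiments.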

SH-SY5Y [8] = assay: Neuroprotection against H2O2-induced toxicity in human SH-SY5Y cells assessed as decrease in LDH release preincubated for 6 hrs followed by H2O2 addition and measured after 24 hrs; type: functional, cell-based
Procedure, shortened: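 Cells pretreated with test agent (1 or 10 μM), then 600 μM H₂O₂; plasma membrane damage read as LDH leakage into medium (U/L). DMSO below 0.1% in all groups. Mean ± S.E.M. of three independent experiments.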

SH-SY5Y [9] = assay: Protection against H2O2-induced oxidative stress in human SH-SY5Y cells assessed as reduction in reactive oxygen species level preincubated for 6 hrs followed by H2O2 addition and measured after 24 hrs by DHE dye based flow cytometry; type: functional, cell-based
SH-SY5Y [10] = assay: Neuroprotection against H2O2-induced cell death in human SH-SY5Y cells at 10 uM preincubated for 6 hrs followed by H2O2 addition and measured after 24 hrs in presence of HO-1 inhibitor ZnPPIX by MTT assay; type: functional, cell-based
Procedure, shortened: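 Cells pretreated with ZnPPIX (10 μM) for 1 h and with 1 (10 μM) for 6 h, then exposed to 600 μM H₂O₂ for 24 h. Viability by MTT. Mean ± S.E.M., three independent experiments.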

SH-SY5Y [11] = assay: Protection against H2O2-induced oxidative stress in human SH-SY5Y cells assessed as increase in SOD activity preincubated for 6 hrs followed by H2O2 addition and measured after 24 hrs by xanthine oxidase method; type: functional, cell-based
Procedure, shortened: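 Cellular SOD activity (units) and MDA content (μmol/g) measured in SH-SY5Y after pretreatment (1, 10 μM) and 600 μM H₂O₂. Mean ± S.E.M. of three independent experiments.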

SH-SY5Y [12] = assay: Cytotoxicity against non-stimulated human SH-SY5Y cells assessed as effect on cell viability at 1 to 100 uM measured after 24 hrs by MTT assay
Mus musculus [13] = assay: Anti-parkinson's activity in MPTP-induced C57Bl/6 mouse model of Parkinson's disease assessed as increase in SOD activity in substantia nigra administered intragastrically pretreated for 10 days followed by MPTP challenge measured 10 days post MPTP addition by xanthine oxidase method; type: functional, organism-based
Procedure, shortened: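 Striatum and SNpc from MPTP-treated mice dosed orally with 1 at 10 or 20 mg/kg. MDA level and SOD activity measured. Mean ± S.D., n = 6 mice/group.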

SH-SY5Y [14] = assay: Neuroprotection against H2O2-induced cell death in human SH-SY5Y cells assessed as cell viability at 10 uM preincubated for 6 hrs followed by H2O2 addition and measured after 24 hrs in presence of PI3K/Akt/mTOR inhibitor rapamycin by MTT assay relative to control; type: functional; conditions: read-out: Activity; procedure, shortened: as §1
Mus musculus [15] = assay: Anti-parkinson's activity in MPTP-induced C57Bl/6 mouse model of Parkinson's disease assessed as increase in tyrosine hydroxylase expression in substantia nigra at 10 to 20 mg/kg, ig pretreated for 10 days followed by MPTP challenge measured 10 days post MPTP addition by DAB staining based immunohistochemistry method; type: functional, organism-based
Procedure, shortened: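 Tissue taken 10 days after MPTP injection from mice dosed orally with 1 (10 or 20 mg/kg). TH in SNpc and striatum by western blot, and by DAB immunostaining. Three of the mice per group analysed. Mean ± S.D., n = 6 mice/group.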

[16] = Volume of distribution at steady state in Sprague-Dawley rat at 5 mg/kg, iv by LC-MS/MS analysis; type: ADME, organism-based; conditions: in vivo, read-out: Vdss
Procedure, shortened: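 Male Sprague–Dawley rats (n = 3) dosed i.v. 5 mg/kg (5% DMSO, 2% F68, 93% saline) or p.o. 25 mg/kg (0.5% methylcellulose, 1% Tween 80). Orbital blood at 0.083–24 h (12 points). Plasma concentration–time profiles gave Cl, Vdss, AUC, T1/2, Tmax, Cmax, MRT and absolute F.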

SH-SY5Y [17] = assay: Neuroprotection against H2O2-induced cell death in human SH-SY5Y cells at 100 uM preincubated for 6 hrs followed by H2O2 addition and measured after 24 hrs by MTT assay relative to control; type: functional
Procedure, shortened: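 Human SH-SY5Y neuroblastoma cells pretreated with compound at 100 μM for 6 h, then exposed to 600 μM H₂O₂ for 24 h; viability read by MTT and expressed as protection rate relative to untreated control. DMSO below 0.1% in all groups. Primary single-concentration screen; three independent experiments.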

With COC(=O)[C@H](Cc1ccccc1)NC(=O)/C=C/c1ccc(O)c(O)c1 [N-CAFFEOYL-PHENYLALANINE METHYL ESTER] the Activity (SH-SY5Y [1]) was 6.3%, the viability at 10 µM (SH-SY5Y [2]) was 60.5% and the Activity [3] was “Active”. For the same compound, the clearance [4] was 25.5 mL/min/kg, the Activity (SH-SY5Y [5]) was 6.6% and the Activity (SH-SY5Y [6]) was “Active”. For the same compound, the Activity [7] was “Active”, the Activity (SH-SY5Y [8]) was “Dose-dependent effect” and the Activity (SH-SY5Y [9]) was “Dose-dependent effect”. The Activity (SH-SY5Y [10]) was “inactive”, the Activity (SH-SY5Y [11]) was “Dose-dependent effect” and the Activity (SH-SY5Y [12]) was “Non-Toxic”. For the same compound, the Activity (Mus musculus [13]) was “Dose-dependent effect”, the viability at 10 µM (SH-SY5Y [14]) was 65.9% and the Activity (Mus musculus [15]) was “Active”. For the same compound, the Vd [16] was 2.25 L/kg and the Activity (SH-SY5Y [17]) was >50%.
